According to ChEMBL document CHEMBL4196119, “Quinoxaline-Based Linear HCV NS3/4A Protease Inhibitors Exhibit Potent Activity against Drug Resistant Variants” (ACS Med Chem Lett, 2018):

Key:
Hepatitis C virus [1] = test: Selectivity ratio of EC50 for HCV genotype 1b Con1 harboring HCV genotype 1a H77 NS3 D168V mutant infected in human HuH7 cells to EC50 for HCV genotype 1b Con1 harboring HCV genotype 1a H77 wild type NS3 infected in human HuH7 cells; type: functional, Hepacivirus hominis, isolate Con1
[2] = target: Hepatitis C virus serine protease, NS3/NS4A (Hepatitis C virus, UniProt A3EZI9+D2K2A8, R155K); test: Inhibition of HCV genotype 1a NS3/4A protease R155K mutant expressed in Escherichia coli BL21(DE3) using Ac-DE-Dap(QXL 520)-EE-Abu-psi-[COO]AS-C(5-FAMsp)-NH2 as substrate preincubated for 1 hr followed by substrate addition; set-up: species or system Hepatitis C virus subtype 1a
Summary of the method: (§1)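 Enzyme inhibition constants (Ki) were determined against GT1a NS3/4A protease in three forms: wild type, R155K and D168A.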

Hepatitis C virus [3] = test: Selectivity ratio of EC50 for HCV genotype 1b Con1 harboring HCV genotype 1a H77 NS3 R155K mutant infected in human HuH7 cells to EC50 for HCV genotype 1b Con1 harboring HCV genotype 1a H77 wild type NS3 infected in human HuH7 cells; type: functional, Hepacivirus hominis, isolate Con1
[4] = target: Hepatitis C virus serine protease, NS3/NS4A (Hepatitis C virus, UniProt A3EZI9+D2K2A8, D168A); test: Inhibition of HCV genotype 1a NS3/4A protease D168A mutant expressed in Escherichia coli BL21(DE3) using Ac-DE-Dap(QXL 520)-EE-Abu-psi-[COO]AS-C(5-FAMsp)-NH2 as substrate preincubated for 1 hr followed by substrate addition; set-up: species or system Hepatitis C virus subtype 1a; summary of the method: as §1
Hepatitis C virus [5] = test: Selectivity ratio of EC50 for HCV genotype 1b Con1 harboring HCV genotype 1a H77 NS3 A156T mutant infected in human HuH7 cells to EC50 for HCV genotype 1b Con1 harboring HCV genotype 1a H77 wild type NS3 infected in human HuH7 cells; type: functional, Hepacivirus hominis, isolate Con1
Hepatitis C virus [6] = test: Selectivity ratio of EC50 for HCV genotype 1b Con1 harboring HCV genotype 1a H77 NS3 D168A mutant infected in human HuH7 cells to EC50 for HCV genotype 1b Con1 harboring HCV genotype 1a H77 wild type NS3 infected in human HuH7 cells; type: functional, Hepacivirus hominis, isolate Con1
[7] = target: Hepatitis C virus serine protease, NS3/NS4A (Hepatitis C virus, UniProt A3EZI9+D2K2A8); test: Inhibition of wild type HCV genotype 1a NS3/4A protease expressed in Escherichia coli BL21(DE3) using Ac-DE-Dap(QXL 520)-EE-Abu-psi-[COO]AS-C(5-FAMsp)-NH2 as substrate preincubated for 1 hr followed by substrate addition; set-up: species or system Hepatitis C virus subtype 1a; summary of the method: as §1
Hepatitis C virus [8] = test: Antiviral activity against HCV genotype 1b Con1 harboring HCV genotype 1a H77 NS3 D168A mutant infected in human HuH7 cells assessed as inhibition of viral replication after 96 hrs by luciferase reporter gene assay; type: functional, organism-based, Hepacivirus hominis; conditions: isolate Con1, Huh-7, 96 h
Summary of the method: (§2)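 Cell-based replicon antiviral assays against wild-type HCV and the R155K, A156T, D168A and D168V variants. Potency was expressed as EC50.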

Hepatitis C virus [9] = test: Antiviral activity against HCV genotype 1b Con1 harboring HCV genotype 1a H77 NS3 D168V mutant infected in human HuH7 cells assessed as inhibition of viral replication after 96 hrs by luciferase reporter gene assay; type: functional, organism-based, Hepacivirus hominis; conditions: isolate Con1, Huh-7, 96 h; summary of the method: as §2
Hepatitis C virus [10] = test: Antiviral activity against HCV genotype 1b Con1 harboring HCV genotype 1a H77 NS3 A156T mutant infected in human HuH7 cells assessed as inhibition of viral replication after 96 hrs by luciferase reporter gene assay; type: functional, organism-based, Hepacivirus hominis; conditions: isolate Con1, Huh-7, 96 h; summary of the method: as §2
Hepatitis C virus [11] = test: Antiviral activity against HCV genotype 1b Con1 harboring HCV genotype 1a H77 NS3 R155K mutant infected in human HuH7 cells assessed as inhibition of viral replication after 96 hrs by luciferase reporter gene assay; type: functional, organism-based, Hepacivirus hominis; conditions: isolate Con1, Huh-7, 96 h; summary of the method: as §2
Hepatitis C virus [12] = test: Antiviral activity against HCV genotype 1b Con1 harboring HCV genotype 1a H77 wild type NS3 infected in human HuH7 cells assessed as inhibition of viral replication after 96 hrs by luciferase reporter gene assay; type: functional, organism-based, Hepacivirus hominis; conditions: isolate Con1, Huh-7, 96 h; summary of the method: as §2

SMILES	Ratio EC50 (Hepatitis C virus [1])	Ki [2] [nM]	Ratio EC50 (Hepatitis C virus [3])	Ki [4] [nM]	Ratio EC50 (Hepatitis C virus [5])	Ratio EC50 (Hepatitis C virus [6])	Ki [7] [nM]	EC50 (Hepatitis C virus [8]) [nM]	EC50 (Hepatitis C virus [9]) [nM]	EC50 (Hepatitis C virus [10]) [nM]	EC50 (Hepatitis C virus [11]) [nM]	EC50 (Hepatitis C virus [12]) [nM]
CCc1nc2ccc(OC)cc2nc1O[C@@H]1C[C@H]2C(=O)N[C@]3(C(=O)NS(=O)(=O)C4CC4)C[C@H]3/C=C\CCCCC[C@H](NC(=O)OC(C)(C)C)C(=O)N2C1	28	3.1	5.5	91	29	19	2					
C=C[C@@H]1C[C@]1(NC(=O)[C@@H]1C[C@@H](Oc2nc3cc(OC)ccc3nc2C(F)(F)F)CN1C(=O)[C@@H](NC(=O)OC1CCCC1)C(C)(C)C)C(=O)NS(=O)(=O)C1(C)CC1		22		516			22					
C=C[C@@H]1C[C@]1(NC(=O)[C@@H]1C[C@@H](Oc2nc3cc(OC)ccc3nc2CC)CN1C(=O)[C@@H](NC(=O)OC1CCCC1)C(C)(C)C)C(=O)NS(=O)(=O)C1CC1		15		350			9.8					
C=C[C@@H]1C[C@]1(NC(=O)[C@@H]1C[C@@H]2CN1C(=O)[C@H](C(C)(C)C)NC(=O)O[C@@H]1C[C@H]1CCCCCc1nc3ccc(OC)cc3nc1O2)C(=O)NS(=O)(=O)C1(C)CC1								11	5.3	200	1.9	0.12
C=C[C@@H]1C[C@]1(NC(=O)[C@@H]1C[C@@H](Oc2nc3cc(OC)ccc3nc2C)CN1C(=O)[C@@H](NC(=O)OC1CCCC1)C(C)(C)C)C(=O)NS(=O)(=O)C1CC1	15	9.6	4.8	144	16	10	9.2	101	150	164	48	10
C=C[C@@H]1C[C@]1(NC(=O)[C@@H]1C[C@@H](Oc2nc3cc(OC)ccc3nc2C(C)C)CN1C(=O)[C@@H](NC(=O)OC1CCCC1)C(C)(C)C)C(=O)NS(=O)(=O)C1(C)CC1		43		1000			21					
C=C[C@@H]1C[C@]1(NC(=O)[C@@H]1C[C@@H](Oc2nc3cc(OC)ccc3nc2C)CN1C(=O)[C@@H](NC(=O)OC(C)(C)C)C(C)(C)C)C(=O)NS(=O)(=O)C1CC1		8.5		290			18					
C=C[C@@H]1C[C@]1(NC(=O)[C@@H]1C[C@@H](Oc2nc3cc(OC)ccc3nc2Cl)CN1C(=O)[C@@H](NC(=O)OC(C)(C)C)C(C)(C)C)C(=O)NS(=O)(=O)C1(C)CC1	1.9	3.8	1.6	119	16	4.8	6.1	30	12	100	10	6.3
C=C[C@@H]1C[C@]1(NC(=O)[C@@H]1C[C@@H](Oc2nc3cc(OC)ccc3nc2CC)CN1C(=O)[C@@H](NC(=O)OC(C)(C)C)C(C)(C)C)C(=O)NS(=O)(=O)C1CC1	>21	17	2.1	642	3	>21	19	> 500	> 500	73	50	24
C=C[C@@H]1C[C@]1(NC(=O)[C@@H]1C[C@@H](Oc2nc3cc(OC)ccc3nc2C(F)(F)F)CN1C(=O)[C@@H](NC(=O)OC(C)(C)C)C(C)(C)C)C(=O)NS(=O)(=O)C1(C)CC1		12		513			46					
C=C[C@@H]1C[C@]1(NC(=O)[C@@H]1C[C@@H](Oc2nc3cc(OC)ccc3nc2Cl)CN1C(=O)[C@@H](NC(=O)OC(C)(C)C)C(C)(C)C)C(=O)NS(=O)(=O)C1CC1	1.8	2.2	1.5	128	16	5.8	7.8	38	12	107	10	6.6
C=C[C@@H]1C[C@]1(NC(=O)[C@@H]1C[C@@H](Oc2nc3cc(OC)ccc3nc2CC)CN1C(=O)[C@@H](NC(=O)OC1CCCC1)C(C)(C)C)C(=O)NS(=O)(=O)C1(C)CC1		13		145			6.9					
C=C[C@@H]1C[C@]1(NC(=O)[C@@H]1C[C@@H](Oc2nc3cc(OC)ccc3nc2Cl)CN1C(=O)[C@@H](NC(=O)OC1CCCC1)C(C)(C)C)C(=O)NS(=O)(=O)C1(C)CC1	7.4	5.2	8.7	51	53	8.1	3.9	25	23	163	27	3.1
C=C[C@@H]1C[C@]1(NC(=O)[C@@H]1C[C@@H](Oc2nc3cc(OC)ccc3nc2C)CN1C(=O)[C@@H](NC(=O)OC(C)(C)C)C(C)(C)C)C(=O)NS(=O)(=O)C1(C)CC1		14		265			14					
C=C[C@@H]1C[C@]1(NC(=O)[C@@H]1C[C@@H](Oc2nc3cc(OC)ccc3nc2C(C)C)CN1C(=O)[C@@H](NC(=O)OC(C)(C)C)C(C)(C)C)C(=O)NS(=O)(=O)C1CC1		49		1090			32					
C=C[C@@H]1C[C@]1(NC(=O)[C@@H]1C[C@@H](Oc2nc3cc(OC)ccc3nc2C(C)C)CN1C(=O)[C@@H](NC(=O)OC(C)(C)C)C(C)(C)C)C(=O)NS(=O)(=O)C1(C)CC1		27		1180			29					
C=C[C@@H]1C[C@]1(NC(=O)[C@@H]1C[C@@H](Oc2nc3cc(OC)ccc3nc2C(F)(F)F)CN1C(=O)[C@@H](NC(=O)OC1CCCC1)C(C)(C)C)C(=O)NS(=O)(=O)C1CC1		26		703			34					
C=C[C@@H]1C[C@]1(NC(=O)[C@@H]1C[C@@H](Oc2nc3cc(OC)ccc3nc2C(F)(F)F)CN1C(=O)[C@@H](NC(=O)OC(C)(C)C)C(C)(C)C)C(=O)NS(=O)(=O)C1CC1		24		723			87					
C=C[C@@H]1C[C@]1(NC(=O)[C@@H]1C[C@@H](Oc2nc3cc(OC)ccc3nc2C)CN1C(=O)[C@@H](NC(=O)OC1CCCC1)C(C)(C)C)C(=O)NS(=O)(=O)C1(C)CC1	13	10	6.2	140	19	10	7.1	45	59	87	28	4.5
C=C[C@@H]1C[C@]1(NC(=O)[C@@H]1C[C@@H](Oc2nc3cc(OC)ccc3nc2C(C)C)CN1C(=O)[C@@H](NC(=O)OC1CCCC1)C(C)(C)C)C(=O)NS(=O)(=O)C1CC1		55		985			17					
C=C[C@@H]1C[C@]1(NC(=O)[C@@H]1C[C@@H](Oc2nc3cc(OC)ccc3nc2CC)CN1C(=O)[C@@H](NC(=O)OC(C)(C)C)C(C)(C)C)C(=O)NS(=O)(=O)C1(C)CC1		14		385			16					
C=C[C@@H]1C[C@]1(NC(=O)[C@@H]1C[C@@H](Oc2nc3cc(OC)ccc3nc2Cl)CN1C(=O)[C@@H](NC(=O)OC1CCCC1)C(C)(C)C)C(=O)NS(=O)(=O)C1CC1	7.3	4.1	5.4	99	40	6.8	3.8	50	54	292	40	7.4
